Measured values published in paper PMC3517215 (Journal of medicinal chemistry, 2011).
“And” between values parts separate entries of the source, which are not always exact repeats. Equal values may be shown once. One block for each molecule: values may come before it.

Target: T1, human sEH (Homo sapiens, UniProt P34913)
T1 sequence (P34913 1-555): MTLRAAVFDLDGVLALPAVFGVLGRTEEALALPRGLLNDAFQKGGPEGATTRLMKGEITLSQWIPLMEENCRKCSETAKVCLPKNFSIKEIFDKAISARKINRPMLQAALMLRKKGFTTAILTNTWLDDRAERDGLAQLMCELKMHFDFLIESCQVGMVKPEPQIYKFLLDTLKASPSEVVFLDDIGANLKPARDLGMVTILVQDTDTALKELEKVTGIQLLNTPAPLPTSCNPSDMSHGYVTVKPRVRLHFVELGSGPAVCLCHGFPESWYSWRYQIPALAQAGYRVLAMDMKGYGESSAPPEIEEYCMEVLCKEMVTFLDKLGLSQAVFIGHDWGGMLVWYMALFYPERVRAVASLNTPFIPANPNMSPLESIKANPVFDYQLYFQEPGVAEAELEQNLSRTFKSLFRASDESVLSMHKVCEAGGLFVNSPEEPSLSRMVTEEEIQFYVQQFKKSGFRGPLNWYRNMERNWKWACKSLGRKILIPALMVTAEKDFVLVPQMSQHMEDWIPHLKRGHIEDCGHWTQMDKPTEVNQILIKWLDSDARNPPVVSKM
Test: Human sEH inhibition, fluorescent assay with CMNPC substrate
Type: biochemical
Summary of the method: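 Recombinant human sEH from baculovirus-infected Sf9 cells, purified by His-tag affinity, TEV cleavage and anion exchange. Enzyme (1 nM) preincubated 10 min with test compound (DMSO) in 25 mM Bis-Tris/HCl pH 7.0 at 30 °C, then CMNPC added (5 μM). 6-Methoxy-2-naphthaldehyde fluorescence (ex 330/em 465 nm) read over 10 min. IC50 by regression of ≥6 points (≥3 linear); mean of three runs.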

fold improvement relative to compound 29: 5 fold
Structure (SMILES): COC(=O)c1ccc(CNC(=O)C2CCc3ccccc3C2)cc1 (stereo not shown) [Compound 32, methyl 4-((1,2,3,4-tetrahydronaphthalene-2-carboxamido)methyl)benzoate]

fold improvement in inhibition potency relative to compound 19: 3 fold
Structure (SMILES): O=C(NCCCc1ccccc1)C1CCc2ccccc2C1 (stereo not shown) [Compound 20]

fold better inhibition than compound 27: ~10 fold
Structure (SMILES): COC(=O)c1ccc(CNC(=O)C23CC4CC(CC(C4)C2)C3)cc1 [Compound 29]

fold decrease in inhibition potency relative to compound 19: 4–6 fold
Structure (SMILES): O=C(NCCc1ccccc1)C12CC3CC(CC(C3)C1)C2 [Compound 25]

fold loss in inhibition potency relative to compound 29: 7 fold and > 7 fold
Structure (SMILES): COC(=O)c1ccc2cc(NC(=O)C34CC5CC(CC(C5)C3)C4)ccc2c1 [Compound 31, methyl 6-(1-adamantanecarboxamido)naphthalene-2-carboxylate]

fold improvement over the non-substituted derivatives (4–7): 3.5–15 fold
Structure (SMILES): O=C(NCCCc1ccccc1)C1CCC(C(F)(F)F)CC1 (stereo not shown) [Compound 8]

fold better inhibition in comparison with compound 28: > 10 fold
Structure (SMILES): CCOC(=O)c1ccc(NC(=O)C23CC4CC(CC(C4)C2)C3)cc1 [Compound 27]

fold decrease in inhibition potency relative to compound 19: 4–6 fold
Structure (SMILES): O=C(NCCCCc1ccccc1)C12CC3CC(CC(C3)C1)C2 [Compound 26]

fold improvement in inhibition relative to compounds 4 or 5: > 5 fold
Structure (SMILES): O=C(NCCCc1ccccc1)C1CC=CCC1 (stereo not shown) [Compound 7]

fold improvement in inhibition relative to compounds 4 or 5: > 5 fold
Structure (SMILES): O=C(NCCCc1ccccc1)C1CCCCC1 [Compound 6]

fold less potent compared to compound 32: 3 fold
Structure (SMILES): COC(=O)c1ccc(CNC(=O)c2ccc3ccccc3c2)cc1 [Compound 33]

fold improvement over the non-substituted derivatives (4–7): 3.5–15 fold
Structure (SMILES): CC(C)(C)C1CCC(C(=O)NCCCc2ccccc2)CC1 (stereo not shown) [Compound 9]

fold loss in inhibition potency relative to compound 29: > 7 fold
Structure (SMILES): COC(=O)c1ccc(CCNC(=O)C23CC4CC(CC(C4)C2)C3)cc1 [Compound 30]
